According to article PMC8906121 (Current Research in Parasitology & Vector-borne Diseases, 2021):
pEC50, pKd: −log10 of the molar value.

Key:
[1] = tested on: Anopheles funestus FANG (susceptible); assay: Glazed tile contact bioassay, strain FANG; assay type: in vivo; settings: for LC50 (solo contact toxicity of synergist): synergist alone, 30 min exposure; for LC50 (solo contact toxicity of synergist) / LC50: mortality 24 h; for LC50: female adults, contact exposure 30 min
Outline: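 Adults aged 3–5 days, chilled to anaesthetize, recovered 1 h, then held 30 min on acetone-treated glazed tiles in two replicates of 10. Kept overnight on 10% dextrose; mortality scored at 24 h. Acetone-only control; Abbott correction for 5–20% control mortality, above 20% invalid. At least five repeats; probit LC50 with 95% CI. Synergist solo toxicity was tested the same way at 250–10,000 ppm.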

[2] = tested on: Anopheles funestus FUMOZ-R (resistant); assay: Glazed tile contact bioassay, strain FUMOZ-R; assay type: in vivo; settings: for LC50 (solo contact toxicity of synergist): synergist alone, 30 min exposure; for LC50 (solo contact toxicity of synergist) / LC50: mortality 24 h; for LC50: female adults, contact exposure 30 min
[3] = target: Drosophila wildtype VGSC; settings: Drosophila wildtype VGSC expressed in Xenopus oocytes; ref Vais et al., 2003; cited from earlier work
[4] = target: para-type voltage-gated sodium channels of Musca domestica (Musca domestica, UniProt Q25439); assay: Fluorescence-based membrane potential cation influx assay; assay type: cell-based; settings: for pEC50: EC50, HEK293-VGSC cells, membrane potential fluorescence
[5] = tested on: cytochrome P450s of microsomal preparations of Anopheles funestus strain FANG; assay: Michaelis-Menten kinetics of BOMFC O-debenzylation, FANG microsomes; assay type: biochemical; settings: read-out: apparent Km
Outline: (§1)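 Microsomes from 30–50 adults, homogenized in pH 7.6 phosphate buffer with sucrose, DTT and EDTA, then spun 5,000× g, 15,000× g and 100,000× g at 4 °C. 4 μg protein incubated 1 h at 20 ± 1 °C with eleven BOMFC levels (200–0.195 μM) and 1 mM NADPH, in 0.01% zwittergent with 0.05% BSA. Stopped with pH 10 red-ox mix; hydroxycoumarin fluorescence read; quadruplicates; Michaelis-Menten fit.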

[6] = tested on: cytochrome P450s of microsomal preparations of Anopheles funestus strain FUMOZ-R; assay: Michaelis-Menten kinetics of BOMFC O-debenzylation, FUMOZ-R microsomes; assay type: biochemical; settings: read-out: apparent Km
Outline: as §1

para-type voltage-gated sodium channels of Musca domestica, sequence (Q25439 1-2105): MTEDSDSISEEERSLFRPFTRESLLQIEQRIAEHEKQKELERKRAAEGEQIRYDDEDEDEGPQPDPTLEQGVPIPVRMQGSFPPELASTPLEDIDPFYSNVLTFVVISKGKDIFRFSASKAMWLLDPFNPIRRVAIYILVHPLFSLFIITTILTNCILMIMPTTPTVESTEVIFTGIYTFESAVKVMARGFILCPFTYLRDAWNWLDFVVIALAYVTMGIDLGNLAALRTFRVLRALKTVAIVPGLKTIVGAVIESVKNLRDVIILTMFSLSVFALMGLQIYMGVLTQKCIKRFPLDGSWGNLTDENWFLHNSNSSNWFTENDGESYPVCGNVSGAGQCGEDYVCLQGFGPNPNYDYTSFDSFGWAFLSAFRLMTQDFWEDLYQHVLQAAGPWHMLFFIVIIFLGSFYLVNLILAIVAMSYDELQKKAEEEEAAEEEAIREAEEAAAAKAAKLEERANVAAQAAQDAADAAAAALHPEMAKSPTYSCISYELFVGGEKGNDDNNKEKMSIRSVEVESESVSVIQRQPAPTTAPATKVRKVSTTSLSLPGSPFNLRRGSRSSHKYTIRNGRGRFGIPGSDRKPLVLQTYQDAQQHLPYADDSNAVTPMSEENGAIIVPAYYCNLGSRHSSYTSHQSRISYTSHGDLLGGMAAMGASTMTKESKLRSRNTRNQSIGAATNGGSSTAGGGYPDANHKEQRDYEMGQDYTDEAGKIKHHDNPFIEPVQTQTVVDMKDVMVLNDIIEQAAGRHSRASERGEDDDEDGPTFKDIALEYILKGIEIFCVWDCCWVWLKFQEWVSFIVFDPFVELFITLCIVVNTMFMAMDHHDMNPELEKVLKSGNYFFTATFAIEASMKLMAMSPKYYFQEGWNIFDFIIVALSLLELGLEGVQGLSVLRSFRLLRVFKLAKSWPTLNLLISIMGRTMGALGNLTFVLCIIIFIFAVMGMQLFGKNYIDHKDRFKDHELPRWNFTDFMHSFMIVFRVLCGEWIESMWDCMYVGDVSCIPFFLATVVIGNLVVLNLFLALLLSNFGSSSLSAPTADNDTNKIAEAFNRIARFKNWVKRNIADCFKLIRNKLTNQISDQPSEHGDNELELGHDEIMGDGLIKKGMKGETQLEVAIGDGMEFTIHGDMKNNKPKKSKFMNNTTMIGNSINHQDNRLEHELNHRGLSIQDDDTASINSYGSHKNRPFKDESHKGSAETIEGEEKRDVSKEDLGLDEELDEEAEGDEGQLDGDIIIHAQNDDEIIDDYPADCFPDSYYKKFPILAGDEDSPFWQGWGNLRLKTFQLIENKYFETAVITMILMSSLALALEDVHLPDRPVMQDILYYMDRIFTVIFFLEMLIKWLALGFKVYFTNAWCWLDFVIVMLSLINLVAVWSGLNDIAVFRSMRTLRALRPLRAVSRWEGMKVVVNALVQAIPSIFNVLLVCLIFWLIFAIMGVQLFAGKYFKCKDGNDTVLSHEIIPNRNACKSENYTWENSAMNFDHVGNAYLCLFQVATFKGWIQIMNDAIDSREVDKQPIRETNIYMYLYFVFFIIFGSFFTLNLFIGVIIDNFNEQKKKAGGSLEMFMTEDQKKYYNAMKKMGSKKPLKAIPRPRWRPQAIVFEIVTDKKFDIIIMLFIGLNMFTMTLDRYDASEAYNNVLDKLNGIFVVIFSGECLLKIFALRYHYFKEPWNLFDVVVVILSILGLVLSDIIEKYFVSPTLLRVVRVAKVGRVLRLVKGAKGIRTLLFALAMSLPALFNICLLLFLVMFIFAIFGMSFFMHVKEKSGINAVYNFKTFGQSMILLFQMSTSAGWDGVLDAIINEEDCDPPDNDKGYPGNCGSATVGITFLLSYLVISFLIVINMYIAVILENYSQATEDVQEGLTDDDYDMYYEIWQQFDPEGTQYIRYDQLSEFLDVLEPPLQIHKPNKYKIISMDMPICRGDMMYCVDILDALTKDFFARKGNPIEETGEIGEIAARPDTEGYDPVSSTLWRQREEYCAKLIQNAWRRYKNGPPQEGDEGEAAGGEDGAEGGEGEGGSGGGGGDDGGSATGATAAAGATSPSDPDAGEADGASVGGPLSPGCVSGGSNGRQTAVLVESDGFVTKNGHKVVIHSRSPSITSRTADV

CCCOC/C(=N\c1ccc(Cl)cc1C(F)(F)F)n1ccnc1 [Triflumizole, triflumizole]
LC50 (solo contact toxicity of synergist) [1]: 136 mg/m^2 | LC50 (solo contact toxicity of synergist) [2]: 392 mg/m^2

CC1(C)[C@H](C(=O)O[C@H](C#N)c2cccc(Oc3ccccc3)c2)[C@@H]1C=C(Br)Br [Deltamethrin, deltamethrin]
pKd [3]: 8.33 | LC50 [1]: 0.0206 mg/m^2 | LC50 [2]: 4.61 mg/m^2 | pEC50 [4]: 8.28

CCCCOCCOCCOCc1cc2c(cc1CCC)OCO2 [PBO, piperonyl butoxide]
LC50 (solo contact toxicity of synergist) [1]: 325 mg/m^2 | LC50 (solo contact toxicity of synergist) [2]: > 1,000 mg/m^2

Nn1nnc2ccccc21 [1-ABT, 1-aminobenzotriazole]
mortality at 750 mg/m2 ([1]; Anopheles funestus): < 10% | mortality at 750 mg/m2 ([2]; Anopheles funestus): < 10%

CC1(C)C(C=C(Cl)Cl)C1C(=O)OCc1cccc(Oc2ccccc2)c1 (stereo not drawn) [Permethrin, permethrin]
LC50 [1]: 0.543 mg/m^2 | RR fold lower than for deltamethrin ([2]; FUMOZ-R resistance ratio compared with deltamethrin): ~30 fold | Resistance ratio (RR) ([2]; LC50 FUMOZ-R divided by LC50 FANG): 7.76 | LC50 [2]: 4.21 mg/m^2 | pEC50 [4]: 6.14

O=c1cc(C(F)(F)F)c2ccc(OCOCc3ccccc3)cc2o1 [BOMFC, 7-benzyloxymethoxy-4-trifluoromethylcoumarin]
Km [5]: 5.76 µM | Km [6]: 4.41 µM

CC1(C)[C@H](C=C(Cl)Cl)[C@H]1C(=O)OCc1c(F)c(F)cc(F)c1F [Transfluthrin, 2,3,5,6-tetrafluorobenzyl(1R,3S)-3-(2,2-dichlorovinyl)-2,2-dimethylcyclo-propanecarboxylate]
LC50 [1]: 0.023 mg/m^2 | fold more active than permethrin ([1]; glazed tile bioassays against strain FANG): ≤ 25 fold | LC50 [2]: 0.0576 mg/m^2 | fold less active on VGSC than deltamethrin ([4]; compared with deltamethrin): more than 100 fold

CC1(C)C(C=C(Cl)Cl)C1C(=O)OC(C#N)c1cccc(Oc2ccccc2)c1 (stereo not drawn) [Cypermethrin]
LC50 [1]: 0.0968 mg/m^2 | LC50 [2]: 7.54 mg/m^2 | pEC50 [4]: 7.41
